The values below come from ChEMBL document CHEMBL1135643, “Synthesis and biological activity of strongly fluorescent tricyclic analogues of acyclovir and ganciclovir” (2002).

SMILES strings stand for the structures. In brackets after ≈: the same amount, converted by molar mass.

What all share (assay type): functional
Assay [1] is described as follows: Minimum cytotoxic concentration in E6SM fibroblast cells. Particulars: Homo sapiens, read-out: Min cytotoxic concentration.
The nature of assay [2]: Minimum inhibitory concentration against Herpes simplex Virus-1(F). Conditions: Human alphaherpesvirus 1. The method in brief: (§1)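 Confluent E6SM fibroblast monolayers were infected with 100 CCID50 of virus (1 CCID50 infects 50% of inoculated cultures). After 1 h adsorption, residual virus was removed and cultures were incubated with 2- to 5-fold serial dilutions of compound. Inhibition of virus-induced cytopathicity was scored once the virus-infected controls reached full CPE (day 3 post-infection).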

Assay [3] can be described thus: Minimum inhibitory concentration against Herpes simplex Virus-1(KOS). Particulars: Human alphaherpesvirus 1. The essentials: as §1
The nature of assay [4]: Minimum inhibitory concentration against Herpes simplex Virus-1 (KOS) (ACV). Particulars: Human alphaherpesvirus 1. The method in brief:
as §1

Assay [5] is described as follows: Minimum inhibitory concentration against Herpes simplex Virus-1 (McIntyre). Conditions: Human alphaherpesvirus 1. The method in brief: as §1
A short description of assay [6]: Minimum inhibitory concentration against Herpes simplex Virus-2(196). Conditions: Human alphaherpesvirus 2. The method in brief: as §1
A short description of assay [7]: Minimum inhibitory concentration against Herpes simplex Virus-2(G). The essentials: as §1
Assay [8] in a line: Minimum inhibitory concentration against Herpes simplex Virus-2(Lyons). Particulars: Human alphaherpesvirus 2. The essentials:
as §1

For `CC(C)C(=O)Nc1ccc(-c2cn3c(O)c4ncn(COCCO)c4nc3n2)cc1`, in assay [1], the MCC stood at 975 µM. The MIC in assay [2] turned out to be 4.7 µM (≈ 1.93 µg/mL); in assay [3], 2.8 µM (≈ 1.15 µg/mL); in assay [4], 780 µM (≈ 320 µg/mL); in assay [5] it was 4.7 µM (≈ 1.93 µg/mL); in assay [6] it was 4.7 µM (≈ 1.93 µg/mL); in assay [7] (Human alphaherpesvirus 2), 4.4 µM (≈ 1.81 µg/mL). In addition, in assay [8], the MIC turned out to be 4.7 µM (≈ 1.93 µg/mL).

Take `CC(=O)Nc1ccc(-c2cn3c(O)c4ncn(COCCO)c4nc3n2)cc1`: the MCC in assay [1] amounted to 126 µM. Further, the MIC in assay [2] came to 5 µM (≈ 1.91 µg/mL); in assay [3], 6.7 µM (≈ 2.56 µg/mL); in assay [4], 25 µM (≈ 9.56 µg/mL); in assay [5], 25 µM (≈ 9.56 µg/mL); in assay [6], 25 µM (≈ 9.56 µg/mL); in assay [7] (Human alphaherpesvirus 2), 8.4 µM (≈ 3.21 µg/mL). In assay [8], this compound yielded an MIC of 25 µM (≈ 9.56 µg/mL).

As for `CC(=O)Oc1ccc(-c2cn3c(O)c4ncn(COCCO)c4nc3n2)cc1`, in assay [1], the MCC turned out to be 1040 µM. The MIC in assay [2] came to 0.2 µM (≈ 0.0767 µg/mL); in assay [3], 0.601 µM (≈ 0.23 µg/mL); in assay [4], 626 µM (≈ 240 µg/mL); in assay [5] it was 0.2 µM (≈ 0.0767 µg/mL); in assay [6], 0.2 µM (≈ 0.0767 µg/mL); in assay [7] (Human alphaherpesvirus 1), 0.601 µM (≈ 0.23 µg/mL). Further, the MIC in assay [8] stood at 0.2 µM (≈ 0.0767 µg/mL).

In the case of `Nc1nc2c(ncn2COCCO)c(=O)[nH]1` [ACYCLOVIR], in assay [1], the MCC is 1780 µM. The MIC in assay [2] turned out to be 0.341 µM (≈ 0.0768 µg/mL); in assay [3], 0.341 µM (≈ 0.0768 µg/mL); in assay [4], 249 µM (≈ 56.1 µg/mL); in assay [5] it was 0.341 µM (≈ 0.0768 µg/mL); in assay [6], 1 µM (≈ 0.225 µg/mL); in assay [7] (Human alphaherpesvirus 2), 0.242 µM (≈ 0.0545 µg/mL). Also, the MIC in assay [8] is 1 µM (≈ 0.225 µg/mL).

`Nc1nc2c(ncn2COC(CO)CO)c(=O)[nH]1` [GANCICLOVIR]: the MCC in assay [1] was 392 µM. Moreover, the MIC in assay [2] worked out at 0.045 µM (≈ 0.0115 µg/mL); in assay [3], 0.03 µM (≈ 0.00766 µg/mL); in assay [4], 7.5 µM (≈ 1.91 µg/mL); in assay [5], 0.04 µM (≈ 0.0102 µg/mL); in assay [6], 0.1 µM (≈ 0.0255 µg/mL); in assay [7] (Human alphaherpesvirus 2), 0.06 µM (≈ 0.0153 µg/mL). This compound registered an MIC in assay [8] of 0.045 µM (≈ 0.0115 µg/mL).

In the case of `O=C(Nc1ccc(-c2cn3c(O)c4ncn(COCCO)c4nc3n2)cc1)Oc1ccccc1`, in assay [1], the MCC turned out to be 869 µM. Also, the MIC in assay [2] is 0.834 µM (≈ 0.384 µg/mL); in assay [3] it was 1.1 µM (≈ 0.506 µg/mL); in assay [4], 174 µM (≈ 80.1 µg/mL); in assay [5], 0.834 µM (≈ 0.384 µg/mL); in assay [6], 1.4 µM (≈ 0.645 µg/mL); in assay [7] (Human alphaherpesvirus 2), 2.5 µM (≈ 1.15 µg/mL). The MIC in assay [8] turned out to be 1.4 µM (≈ 0.645 µg/mL).

On to `OCCOCn1cnc2c(O)n3cc(-c4ccc(O)cc4)nc3nc21`, for which, in assay [1], the MCC is 703 µM. In addition, the MIC is 0.225 µM (≈ 0.0768 µg/mL) in assay [2]; 0.675 µM (≈ 0.23 µg/mL) in assay [3]; 234 µM (≈ 79.9 µg/mL) in assay [4]; 0.225 µM (≈ 0.0768 µg/mL) in assay [5]; 0.375 µM (≈ 0.128 µg/mL) in assay [6]; 0.675 µM (≈ 0.23 µg/mL) in assay [7] (Human alphaherpesvirus 2). In assay [8], this compound had an MIC of 0.225 µM (≈ 0.0768 µg/mL).

Regarding `O=C(Oc1ccccc1)Oc1ccc(-c2cn3c(O)c4ncn(COC(CO)CO)c4nc3n2)cc1`, in assay [1], the MCC is 814 µM. In addition, the MIC was 0.031 µM (≈ 0.0152 µg/mL) in assay [2]; 0.008 µM (≈ 0.00393 µg/mL) in assay [3]; 19 µM (≈ 9.34 µg/mL) in assay [4]; 0.781 µM (≈ 0.384 µg/mL) in assay [5]; 0.781 µM (≈ 0.384 µg/mL) in assay [6]; 0.417 µM (≈ 0.205 µg/mL) in assay [7] (Human alphaherpesvirus 2). The same compound came in with an MIC in assay [8] of 0.156 µM (≈ 0.0767 µg/mL).

For `OCC(CO)OCn1cnc2c(O)n3cc(-c4ccc(O)cc4)nc3nc21`, the MCC in assay [1] is 1080 µM. Besides, the MIC came out at 0.041 µM (≈ 0.0152 µg/mL) in assay [2]; 0.041 µM (≈ 0.0152 µg/mL) in assay [3]; 69 µM (≈ 25.6 µg/mL) in assay [4]; 0.207 µM (≈ 0.0769 µg/mL) in assay [5]; 0.207 µM (≈ 0.0769 µg/mL) in assay [6]; 0.96 µM (≈ 0.356 µg/mL) in assay [7] (Human alphaherpesvirus 2). For the same compound, in assay [8], the MIC is 0.207 µM (≈ 0.0769 µg/mL).

As for `CC(C)C(=O)Oc1ccc(-c2cn3c(O)c4ncn(COC(CO)CO)c4nc3n2)cc1`, the MCC in assay [1] turned out to be 906 µM. Moreover, the MIC in assay [2] is 0.035 µM (≈ 0.0155 µg/mL); in assay [3] it was 0.116 µM (≈ 0.0512 µg/mL); in assay [4] it was 22 µM (≈ 9.71 µg/mL); in assay [5], 0.174 µM (≈ 0.0768 µg/mL); in assay [6], 0.87 µM (≈ 0.384 µg/mL); in assay [7] (Human alphaherpesvirus 2), 0.116 µM (≈ 0.0512 µg/mL). Also, the MIC in assay [8] came to 0.174 µM (≈ 0.0768 µg/mL).

Take `CC(=O)Oc1ccc(-c2cn3c(O)c4ncn(COC(CO)CO)c4nc3n2)cc1`: the MCC in assay [1] stood at 968 µM. Further, the MIC in assay [2] was 0.062 µM (≈ 0.0256 µg/mL); in assay [3] it was 0.049 µM (≈ 0.0203 µg/mL); in assay [4], 23 µM (≈ 9.51 µg/mL); in assay [5], 0.186 µM (≈ 0.0769 µg/mL); in assay [6] it was 0.186 µM (≈ 0.0769 µg/mL); in assay [7] (Human alphaherpesvirus 2), 97 µM (≈ 40.1 µg/mL). In addition, in assay [8], the MIC was found to be 0.186 µM (≈ 0.0769 µg/mL).

On to `CC(C)C(=O)Oc1ccc(-c2cn3c(O)c4ncn(COCCO)c4nc3n2)cc1`, for which, in assay [1], the MCC worked out at 972 µM. In addition, the MIC in assay [2] stood at 0.311 µM (≈ 0.128 µg/mL); in assay [3], 0.56 µM (≈ 0.23 µg/mL); in assay [4], 583 µM (≈ 240 µg/mL); in assay [5], 0.187 µM (≈ 0.0769 µg/mL); in assay [6] it was 0.933 µM (≈ 0.384 µg/mL); in assay [7] (Human alphaherpesvirus 2) it was 0.622 µM (≈ 0.256 µg/mL). Besides, the MIC in assay [8] was 0.933 µM (≈ 0.384 µg/mL).

Turning to `NC(=O)Nc1ccc(-c2cn3c(O)c4ncn(COCCO)c4nc3n2)cc1`, the MCC in assay [1] was 209 µM. The MIC stood at 5 µM (≈ 1.92 µg/mL) in assay [2]; 15 µM (≈ 5.75 µg/mL) in assay [3]; 126 µM (≈ 48.3 µg/mL) in assay [4]; 5 µM (≈ 1.92 µg/mL) in assay [5]; 8.3 µM (≈ 3.18 µg/mL) in assay [6]; 15 µM (≈ 5.75 µg/mL) in assay [7] (Human alphaherpesvirus 2). The same compound came in with an MIC in assay [8] of 8.3 µM (≈ 3.18 µg/mL).

Regarding `O=C(Oc1ccccc1)Oc1ccc(-c2cn3c(O)c4ncn(COCCO)c4nc3n2)cc1`, the MCC in assay [1] amounted to 867 µM. Also, the MIC in assay [2] came to 0.166 µM (≈ 0.0766 µg/mL); in assay [3] it was 0.832 µM (≈ 0.384 µg/mL); in assay [4], 694 µM (≈ 320 µg/mL); in assay [5] it was 0.166 µM (≈ 0.0766 µg/mL); in assay [6], 0.832 µM (≈ 0.384 µg/mL); in assay [7] (Human alphaherpesvirus 2), 0.83 µM (≈ 0.383 µg/mL). The compound further had an MIC in assay [8] of 0.832 µM (≈ 0.384 µg/mL).
